Entries after “also recorded” stand apart in the source; their conditions may differ.
Tests used:
Hep3B cells = assay: Hep3B-Luc orthotopic xenograft in liver of nude mice; type: in vivo; conditions: 30 mg/kg IP daily or every other day
Procedure, shortened: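 Orthotopic model: luciferase-expressing Hep3B cells were injected into the liver parenchyma of nude mice. Once tumour was established (luciferase counts doubled on 3 consecutive bioluminescent reads), mice received test compound 30 mg/kg IP daily or every other day as tolerated, or DMSO vehicle. Tumour and normal liver were harvested after 20–57 days for Oil Red O, cleaved caspase-3 immunostaining and TUNEL.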

liver = assay: Hepatic steatosis in mice; type: in vivo; conditions: 10 and 30 mg/kg IP, dose-dependent
[1] = tested on: panel of 60 human tumor cell lines; assay: NCI DTP panel of 60 human tumor cell lines; type: cell-based; conditions: NCI/NIH DTP screen
Hep3B-Luc cells = assay: Hep3B-Luc cytotoxicity; type: cell-based, human
Procedure, shortened: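 Hep3B cells engineered to express luciferase from a CMV promoter, tested alongside primary hepatocytes. Viability was read as bioluminescence at 24, 48 and 72 hours after treatment. Cell division was followed by BrdU uptake, with Oil Red O fat staining.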

HNF4α DNA binding = molecular target: T1, HNF4α DNA binding (Homo sapiens, UniProt P41235); assay: HNF4α DNA binding, HNF TransAM ELISA on HepG2 nuclear extracts; type: cell-based; conditions: HepG2 incubated overnight with compound
T1 sequence (P41235 1-474): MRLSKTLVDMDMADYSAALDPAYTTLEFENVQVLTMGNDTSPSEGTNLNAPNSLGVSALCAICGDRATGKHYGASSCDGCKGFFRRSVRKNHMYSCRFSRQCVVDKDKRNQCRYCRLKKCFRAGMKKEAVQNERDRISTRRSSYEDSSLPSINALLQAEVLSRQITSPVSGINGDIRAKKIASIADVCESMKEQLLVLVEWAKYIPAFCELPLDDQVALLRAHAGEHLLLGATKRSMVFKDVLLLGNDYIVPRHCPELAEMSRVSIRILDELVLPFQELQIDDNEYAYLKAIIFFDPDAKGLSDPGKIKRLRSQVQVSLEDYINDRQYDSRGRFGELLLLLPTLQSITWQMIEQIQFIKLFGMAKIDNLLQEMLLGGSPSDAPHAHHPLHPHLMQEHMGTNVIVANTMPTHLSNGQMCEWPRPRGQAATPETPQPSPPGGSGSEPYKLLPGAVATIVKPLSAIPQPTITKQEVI
Procedure, shortened: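 HepG2 cells were incubated overnight with test compound. Nuclear protein extracts (5μg) were added to wells bearing an oligonucleotide with an HNF4α binding site. Bound HNF4α was detected with an anti-HNF4α antibody (ELISA). Mean ± SD, n=3 biological replicates; Student's t-test.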

CYP (2C19) = CYP (2C19) (Homo sapiens, UniProt P33261); assay: Ricerca hit profiling panel: CYP 2C19; type: biochemical; conditions: Ricerca panel of 41 receptors/enzymes
[2] = tested on: primary murine hepatocytes; assay: Primary murine hepatocytes in vitro; type: cell-based
Procedure, shortened: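 Primary murine hepatocytes were exposed to DMSO or test compound (5μM) for 3 days, then fixed and stained with Oil Red O.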

[3] = tested on: endogenous insulin promoter; assay: Endogenous insulin mRNA; type: cell-based, human; conditions: T6PNE cells
Procedure, shortened: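 Q-PCR of endogenous insulin mRNA in T6PNE cells after 48 h exposure to test compound across a concentration series. For fatty acids, cells got 1μM tamoxifen plus fatty acid or DMSO vehicle for 48 hours before RNA harvest. Insulin mRNA was normalized to GAPDH or 18S rRNA; mean ± SE, n=3.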

p57Kip2 expression = assay: Kip2 mRNA in T6PNE cells; type: cell-based, human
Procedure, shortened: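 Kip2 mRNA in T6PNE cells measured by Q-PCR, normalized to 18s rRNA. Treated and DMSO vehicle cells were compared by Student's t-test.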

L-type calcium channel = assay: Ricerca hit profiling panel: L-type calcium channel; type: binding; conditions: Ricerca panel of 41 receptors/enzymes
[4] = Hepatic microsomal stability; type: in vitro ADME; conditions: 60-minute incubation in vitro
tumor cell lines = assay: Toxicity to tumor cell lines versus cultured primary cells in vitro; type: cell-based
HNF4α = molecular target: T2, HNF4α (Homo sapiens, UniProt P41235); assay: DARTS assay in HepG2 cells; type: binding; conditions: HepG2, 20μM, 24hr, subtilisin
T2 sequence (P41235 1-474): T1 sequence (P41235 1-474)
Procedure, shortened: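 DARTS: HepG2 cells were treated with DMSO or test compound at 20μM for 24hr. Read-out is the ligand-induced change in HNF4α sensitivity to proteolysis.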

T6PNE cells = assay: Acylcarnitine analysis by GC/MS of T6PNE cell extracts; type: cell-based, human
HNF4α gene expression [5] = assay: HNF4α mRNA expression in MIN6 cells; type: cell-based, murine; conditions: 5 hours
[6] = tested on: HNF4α-responsive OTC promoter; assay: OTC promoter-luciferase reporter co-transfected with full length human HNF4α; type: cell-based; conditions: 1μM, 48 hours
Solubility = type: physicochemical; conditions: limits deliverable dose in vivo
PPARγ = type: cell-based; conditions: PPRE-Luc, HeLa
Procedure, shortened: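 HeLa cells were co-transfected with a PPRE-Luc reporter, with or without a PPARγ expression vector, then treated with test compound. Read-out was luciferase activity; mean ± SE, n=3.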

HNF4α protein = HNF4α protein and Ki67 in mouse tissues after IP injection; type: in vivo; conditions: mice
HNF4α gene expression [7] = assay: HNF4α mRNA expression in HepG2 cells; type: cell-based; conditions: 48 hours
Procedure, shortened: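 HNF4α mRNA in treated HepG2 cells measured by Q-PCR and normalized to 18S rRNA. Differences in expression assessed by Student's t-test.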

[8] = In vivo PK studies in mice; conditions: mouse, plasma
[9] = Tolerability and VetScan liver panel blood chemistry in mice; type: in vivo
Procedure, shortened: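 NONcNZO10/LtJ or ICR mice received vehicle (DMSO) or test compound IP once daily for 5 days. Normal-mouse groups were DMSO, 30 mg/kg/day and 10 mg/kg/day (n=4 each). Blood was drawn before sacrifice and run on a VetScan analyzer for ALP, ALT, GGT (IU/L), bile acids (μmol/L), total bilirubin, BUN, cholesterol (mg/dL) and albumin (g/dL).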

CYP (2C19), sequence (P33261 whole entry): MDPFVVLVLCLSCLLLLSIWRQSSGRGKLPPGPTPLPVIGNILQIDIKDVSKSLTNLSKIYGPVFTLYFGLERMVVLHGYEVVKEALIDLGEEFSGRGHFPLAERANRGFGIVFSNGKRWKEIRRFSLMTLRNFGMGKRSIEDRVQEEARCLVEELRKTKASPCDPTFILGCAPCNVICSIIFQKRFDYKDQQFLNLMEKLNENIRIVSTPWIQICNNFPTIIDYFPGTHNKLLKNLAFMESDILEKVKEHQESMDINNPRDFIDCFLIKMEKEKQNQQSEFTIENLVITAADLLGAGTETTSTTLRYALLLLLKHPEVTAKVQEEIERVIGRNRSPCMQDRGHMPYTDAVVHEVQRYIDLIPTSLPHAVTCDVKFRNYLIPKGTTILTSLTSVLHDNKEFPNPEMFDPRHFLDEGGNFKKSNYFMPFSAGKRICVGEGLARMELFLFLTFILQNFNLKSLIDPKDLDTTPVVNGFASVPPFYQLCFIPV

Compound: Cc1ccc([N+](=O)[O-])cc1S(=O)(=O)n1c(C)nc2ccccc21 [BI6015, 2-Methyl-1-(2-methyl-5-nitrophenylsulfonyl)-1H-benzo[d]imidazole]
- apoptosis (TUNEL, cleaved caspase-3) in the normal liver (Hep3B cells): but not in the normal liver
- apoptosis (TUNEL, cleaved caspase-3) within the tumor (Hep3B cells): high levels of apoptotic cells
- tumor luciferase counts (Hep3B cells): some treated animals exhibited decreased luciferase counts, this did not occur in all animals
- Oil Red O staining in normal liver and tumor (Hep3B cells; 20–57 days): marked induction
- hepatic steatosis in vivo (liver): marked fat accumulation (steatosis)
- effect on panel of 60 human tumor cell lines [1]: Slowed growth and/or toxicity
- BrdU incorporation in Hep3B-Luc cells (Hep3B-Luc cells; after 48 hours of treatment): decreased
- toxicity to Hep3B cells (Hep3B-Luc cells; bioluminescence, 24, 48 and 72 hours): markedly toxic
- effect on HNF4α DNA binding (HNF4α DNA binding): potently repressed
- cross reactivity with CYP 2C19 (CYP (2C19)): significant cross reactivity
- toxicity in primary hepatocytes in vitro [2]: Toxicity was not observed
- steatosis in primary mouse hepatocytes in vitro ([2]; 5μM, 3 days, Oil Red O): induced steatosis
- effect on endogenous insulin expression / insulin promoter activity [3]: potently inhibited
- reduction of endogenous insulin gene expression [3]: 50 fold
- effect on Kip2 expression (p57Kip2 expression): reduced
- cross reactivity with L-type calcium channel (L-type calcium channel): significant cross reactivity
- hepatic microsomal stability, compound remained [4]: 22%
- toxicity to tumor cell lines in vitro (tumor cell lines): toxic
- effect on HNF4α protease sensitivity (DARTS) (HNF4α): induced altered HNF4α protease sensitivity
- acetylcarnitine (T6PNE cells): concurrent increase
- longer chain acylcarnitines (C18, C18:1, C16, C14) (T6PNE cells): decreased levels
- effect on HNF4α expression in MIN6 (HNF4α gene expression [5]): strongly repressed
- OTC promoter-driven luciferase expression in CV-1 cells [6]: inhibited
- OTC promoter-driven luciferase expression in HepG2 cells [6]: inhibited
- solubility (Solubility): limited solubility
- activity as PPARγ agonist (PPARγ): lacked activity as a PPARγ agonist; also recorded: not to be a PPARγ agonist
- HNF4α expression in the intestine or kidney (HNF4α protein; IP): does not change
- HNF4α protein in the liver (HNF4α protein; IP): loss of HNF4α protein
- number of cells expressing Ki67 in liver, intestine or kidney (HNF4α protein; versus vehicle): no difference
- effect on HNF4α expression in HepG2 (HNF4α gene expression [7]): strongly repressed
- AUC ([8]; ip, 30 mg/kg): 26.7 ng·h/mL
- half-life ([8]; other: oral gavage or intraperitoneal (IP) injection): ~1.5 h
- tolerability ([9]; IP once per day for 5 days, 30 mg/kg): well tolerated
- blood chemistries, including ALT ([9]; VetScan Liver Panel): unaffected
